ChEMBL document CHEMBL1817635, “Ellipticines and 9-acridinylamines as inhibitors of D-alanine:D-alanine ligase” (Bioorg Med Chem, 2011)
Converted amounts (≈) assume the structure as drawn.

Experiments:
[1] = Inhibition of Escherichia coli DdlB assessed as residual activity of the enzyme assessed as orthophosphate formation after 20 mins by malachite green reagent method
Escherichia coli [2] = assay: Antimicrobial activity against Escherichia coli 1411 after 18 hrs by broth microdilution method; format: functional; details: Escherichia coli, 1411, 18 h
Escherichia coli [3] = assay: Antimicrobial activity against AcrAB-deficient Escherichia coli SM1411 after 18 hrs by broth microdilution method; format: functional; details: SM1411, 18 h
Staphylococcus aureus [4] = assay: Antimicrobial activity against Staphylococcus aureus SH1000 after 18 hrs by broth microdilution method; format: functional; details: SH1000, 18 h
Staphylococcus aureus [5] = assay: Effect on membrane integrity in Staphylococcus aureus SH1000 at four times MIC after 10 mins by BacLight assay; format: functional
Escherichia coli [6] = assay: Inhibition of Escherichia coli DdlB assessed as residual activity of the enzyme assessed as orthophosphate formation at 250 uM after 20 mins by malachite green reagent method
Method in brief: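 Purified His-tagged E. coli DdlB, diluted in 50 mM Hepes pH 7.2 with 1 mM DTT. Reaction at 37 °C in 50 mM Hepes pH 8.0, 3.25 mM MgCl2, 6.5 mM (NH4)2SO4, D-Ala, ATP and 5% DMSO. Incubated 20 min, then malachite green reagent added and A650 read after 5 min. Duplicates, with parallel testing in 0.005% Triton X-114.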

Staphylococcus aureus [7] = assay: Antimicrobial activity against Staphylococcus aureus 8325-4 after 18 hrs by broth microdilution method; format: functional; details: 8325-4, 18 h
Method in brief: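 Broth microdilution MIC following British Society for Antimicrobial Chemotherapy guidelines, run against S. aureus […] 8325-4.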

SMILES	IC50 [1]	MIC (Escherichia coli [2])	MIC (Escherichia coli [3])	MIC (Staphylococcus aureus [4])	Activity (Staphylococcus aureus [5])	Activity (Escherichia coli [6])	MIC (Staphylococcus aureus [7])
Cc1c2ccncc2c(C)c2c1[nH]c1ccc(O)cc12	192 µM	16 µg/mL (≈ 61 µM)	8 µg/mL (≈ 30.5 µM)	8 µg/mL (≈ 30.5 µM)	71.9%	–	–
COc1cc2c(cc1CN(C)C)[nH]c1c3ccc(Cl)cc3ncc21	–	128 µg/mL (≈ 377 µM)	32 µg/mL (≈ 94.2 µM)	256 µg/mL (≈ 753 µM)	–	–	–
COc1ccc2nc3cc(Cl)ccc3c(Nc3ccc(O)c(CN(CCCl)CCCl)c3)c2c1	–	–	–	–	–	22%	–
COc1ccc2nc3cc(Cl)ccc3c(Nc3ccc(O)c(CN4CCCC4)c3)c2c1	102 µM	256 µg/mL (≈ 590 µM)	256 µg/mL (≈ 590 µM)	64 µg/mL (≈ 147 µM)	–	20%	–
COc1cc(NCCCNc2c3ccc(Cl)cc3nc3ccc(OC)cc23)c2ncccc2c1	90 µM	> 256 µg/mL	> 256 µg/mL	256 µg/mL (≈ 541 µM)	–	13%	–
CCN(CC)Cc1cc(Nc2c3ccc(Cl)cc3nc3ccc(OC)cc23)ccc1O	320 µM	256 µg/mL (≈ 587 µM)	128 µg/mL (≈ 294 µM)	128 µg/mL (≈ 294 µM)	–	46%	–
Cc1c2cnccc2c(C)c2c1c1cc(Br)ccc1n2C	297 µM	–	–	–	–	–	–
COc1ccc2nc3cc(Cl)ccc3c(Nc3ccc(O)c(CN4CCN(C)CC4)c3)c2c1	162 µM	> 256 µg/mL	64 µg/mL (≈ 138 µM)	–	48.7%	–	32 µg/mL (≈ 69.1 µM)
Cc1c2cc[n+](C)cc2c(C)c2c1[nH]c1cc(F)ccc12.[I-]	64 µM	> 256 µg/mL	4 µg/mL	> 256 µg/mL	–	–	–
CCCCCCCCN(CCCCCCCC)Cc1cc(Nc2c3ccc(Cl)cc3nc3ccc(OC)cc23)ccc1O	–	–	–	–	–	86%	–
COc1ccc2nc3cc(Cl)ccc3c(NCCNc3c4ccc(Cl)cc4nc4ccc(OC)cc34)c2c1	–	–	–	–	–	27%	–
C=CCc1cc(Nc2c3ccc(Cl)cc3nc3ccc(OC)cc23)cc(CN(CC)CC)c1O	161 µM	> 256 µg/mL	> 256 µg/mL	32 µg/mL (≈ 67.2 µM)	47.7%	27%	–
COc1ccc2nc3cc(Cl)ccc3c(Nc3ccc(C(O)CCN(C)C)cc3)c2c1 (configuration not stated)	135 µM	> 256 µg/mL	128 µg/mL (≈ 294 µM)	256 µg/mL (≈ 587 µM)	–	38%	–
CCc1cccc2c1[nH]c1c(C)c3ccncc3c(C)c12	125 µM	> 256 µg/mL	> 256 µg/mL	8 µg/mL (≈ 29.2 µM)	34.2%	–	–
CCN(CC)Cc1cc2[nH]c3c4ccc(Cl)cc4ncc3c2cc1OC	623 µM	256 µg/mL (≈ 696 µM)	32 µg/mL (≈ 87 µM)	256 µg/mL (≈ 696 µM)	–	–	–
COc1ccc2[nH]c3c(C)c4ccncc4c(C)c3c2c1	60 µM	> 256 µg/mL	> 256 µg/mL	> 256 µg/mL	–	–	–
Cc1c2ccncc2c(C)c2c1[nH]c1ccc(Br)cc12	86 µM	> 256 µg/mL	16 µg/mL (≈ 49.2 µM)	16 µg/mL (≈ 49.2 µM)	49.6%	–	–
COc1cc(Nc2c3ccc(Cl)cc3nc3ccc(OC)cc23)c2ncccc2c1	32 µM	> 256 µg/mL	> 256 µg/mL	> 256 µg/mL	–	25%	–
CC(=O)[O-].COc1ccc2[nH]c3c(C)c4cc[n+](C)cc4c(C)c3c2c1	89 µM	256 µg/mL	4 µg/mL	64 µg/mL	–	–	–
Cc1c2cc[n+](C)cc2c(C)c2c1[nH]c1ccccc12.[I-]	46 µM	64 µg/mL	4 µg/mL	16 µg/mL	37.3%	–	–
COc1ccc2c(c1)c1c(C)c3cnccc3c(C)c1n2CCCN	70 µM	32 µg/mL (≈ 96 µM)	8 µg/mL (≈ 24 µM)	–	–	–	32 µg/mL (≈ 96 µM)
Cc1c2cnccc2c(C)c2c1c1ccc(F)cc1n2C	90 µM	> 256 µg/mL	> 256 µg/mL	> 256 µg/mL	–	–	–
COc1ccc2c(c1)c1c(C)c3cnccc3c(C)c1n2C	184 µM	–	–	–	–	–	–
Cc1c2ccncc2c(C)c2c1[nH]c1cc(F)ccc12	103 µM	> 256 µg/mL	8 µg/mL (≈ 30.3 µM)	4 µg/mL (≈ 15.1 µM)	42.8%	–	–
Cc1c2c[n+](C)ccc2c(C)c2c1c1cc(Br)ccc1n2C.[I-]	36 µM	32 µg/mL	1 µg/mL	2 µg/mL	42.4%	–	–
CCN(CC)Cc1cc(Nc2c3ccc(Cl)cc3nc3c(OC)ccc(Cl)c23)ccc1O	119 µM	> 256 µg/mL	> 256 µg/mL	> 256 µg/mL	–	40%	–
Cc1c2cc[n+](C)cc2c(C)c2c1[nH]c1ccc(Br)cc12.[I-]	23 µM	16 µg/mL	4 µg/mL	8 µg/mL	29.8%	–	–
CCN(CC)Cc1cc2[nH]c3c4ccc(Cl)cc4ncc3c2cc1OC.Cl.Cl.Cl	330 µM	> 256 µg/mL	> 256 µg/mL	> 256 µg/mL	–	–	–
COc1ccc2[nH]c3c(C)c4cc[n+](C)cc4c(C)c3c2c1.[I-]	65 µM	256 µg/mL	8 µg/mL	32 µg/mL	16%	–	–
